High-throughput results as filed in PubChem BioAssay.
Fh CTSL1 inh = counter-screen for PFM18AAP inhibitors: inhibitors of F. hepatica cathepsin L1 | AID 1906 | 0.49% of 300,000 active | recombinant F. hepatica cathepsin L1, Z-Leu-Arg-MCA fluorescence | inhibition, % at 5.96 µM;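 active = inhibition above the mean of all tested compounds plus 3 SD, set per screening campaign, cut at about 17% in these data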
FXIa inh = blocks human coagulation factor XIa protease activity; P03951; 0.14% of 220,000 active; AID 798; inhibition, % at 5 µM; purified FXIa, Boc-Glu-Ala-Arg-AMC fluorogenic substrate;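 active = inhibition of at least 40%; inactive = inhibition below 40%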;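 also: fluorescence of freed AMC excited at 355 nm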
Rce1 inh = inhibitors of yeast Ras-converting enzyme; Q03530; yeast membranes, quenched prenylated peptide cleavage fluorescence; calls only; 0.27% of 290,000 active;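 active = fall in fluorescence gain of 50% or more versus controls, with final raw signal at or below 3038400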
Target sequence (Q03530 whole entry, looked up): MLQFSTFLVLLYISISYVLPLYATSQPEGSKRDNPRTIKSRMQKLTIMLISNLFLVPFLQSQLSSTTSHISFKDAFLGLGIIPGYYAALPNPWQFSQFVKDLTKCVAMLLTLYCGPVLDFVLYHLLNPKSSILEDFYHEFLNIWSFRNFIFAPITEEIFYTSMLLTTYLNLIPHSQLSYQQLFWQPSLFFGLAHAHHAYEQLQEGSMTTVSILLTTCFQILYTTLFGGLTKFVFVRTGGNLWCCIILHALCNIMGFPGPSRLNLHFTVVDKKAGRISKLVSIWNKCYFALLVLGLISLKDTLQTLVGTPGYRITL
Thrombin inh = thrombin (human) inhibition. alpha-thrombin, Boc-VPR-AMC fluorogenic substrate cleavage. inhibition, % at 5 µM. 0.26% of 220,000 active;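 active = inhibition at or above 40%; inactive = inhibition below 40%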
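System: human alpha-thrombin protein; Compound dosing: one concentration per compound, 5 µM, with 0.2% DMSO; Timing: reaction at room temperature; Technique: AMC fluorescence, 355/460 nm; Controls: enzyme without compound as high, wells lacking enzyme as low.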
FXIIa inh 1536 = blocks human coagulation factor XIIa protease activity | P00748 | purified FXIIa, Boc-QGR-AMC fluorogenic substrate, 2 h | inhibition, % at 5 µM | 0.3% of 220,000 active | AID 800; in the data active = inhibition above about 40%
KLK5 inh = kallikrein 5 (human) inhibition; recombinant hK5, fluorogenic AMC substrate cleavage; inhibition, % at 5 µM; Q9Y337; 0.59% of 210,000 active;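 active = inhibition of 40% or more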
Target sequence (Q9Y337 67-293 limits assumed): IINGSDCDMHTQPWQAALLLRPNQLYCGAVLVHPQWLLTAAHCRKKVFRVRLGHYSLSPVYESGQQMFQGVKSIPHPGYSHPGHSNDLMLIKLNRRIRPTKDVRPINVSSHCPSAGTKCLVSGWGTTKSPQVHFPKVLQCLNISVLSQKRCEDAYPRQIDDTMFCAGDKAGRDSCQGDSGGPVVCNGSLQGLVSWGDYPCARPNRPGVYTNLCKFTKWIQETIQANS
Each line names hits and unclear results; the compound was inactive in the other large screens. Compounds with a hit are over-represented: about 1.4% of the library has one in this group of screens.

NC(=S)N/N=C/c1ccc2cccc(OCc3ccccc3)c2n1	Fh CTSL1 inh 18 (no result: FXIa inh, Thrombin inh, FXIIa inh 1536, KLK5 inh)
COc1ccc(/C=N/N(C)C2=NCCN2)c(OC)c1OC	none (no result: FXIa inh, Thrombin inh, FXIIa inh 1536, KLK5 inh)
O=C(O)Cc1ccc(NC(=O)CCN2C(=O)c3ccc([N+](=O)[O-])cc3C2=O)cc1	FXIIa inh 1536 100 (no result: Fh CTSL1 inh)
COc1ccccc1N=Cc1nc(-c2ccccc2)oc1OC(C)=O	Fh CTSL1 inh 17, FXIa inh 43
O=C(c1cnc2n(c1=O)CCS2)N1CCN(C(c2ccccc2)c2ccc(Cl)cc2)CC1 (stereo unspecified)	Rce1 inh active
CC(=O)NC(C)c1ccc(Cl)c(Cl)c1 (stereo unspecified)	KLK5 inh 68
O=C1/C(=C/c2ccc(N3CCOCC3)o2)SC(=Nc2ccccc2)N1CCc1c[nH]c2ccccc12	Fh CTSL1 inh 18
Cc1c(NC(=O)Cc2ccccc2)cccc1C(=O)NN1C(=O)c2ccccc2C1=O	none
CCN(CC)C(=N)/C(C#N)=N/Nc1ccc(C)cc1	KLK5 inh 42.1
CCOC(=O)/C=C/C(=O)Nc1ccc(-c2nnc3n2CCCCC3)cc1	Fh CTSL1 inh 37 (no result: FXIa inh, Thrombin inh, FXIIa inh 1536, KLK5 inh)
Cc1ccc(-c2cn3cccc(C)c3n2)cc1	none (no result: Fh CTSL1 inh)
COc1ccccc1NC(=O)NNC(=O)C(C)Oc1ccc2ccccc2c1 (stereo unspecified)	none (no result: Fh CTSL1 inh, FXIa inh, Thrombin inh, FXIIa inh 1536, KLK5 inh)
CCOC(=O)/C=C/C(=O)Nc1ccc(S(=O)(=O)N2CCCCCC2)cc1	Fh CTSL1 inh 31
Cc1nc(N2CCOCC2)c2c(C)c(C(=O)Nc3ccccc3C(F)(F)F)sc2n1	Rce1 inh active
COc1cc(NC(=O)c2cccs2)c(OC)cc1NC(=O)CCC(=O)Nc1ccc2ncccc2c1	KLK5 inh 54 (no result: Fh CTSL1 inh)
O=C(Oc1cncc(Cl)c1)c1ccco1	FXIa inh 84, FXIIa inh 1536 61, KLK5 inh 42
Oc1ccc(/C=N/N2CCN(C3c4ccccc4-c4ccccc43)CC2)c(O)c1	FXIa inh 47.7
CN1c2ccccc2-c2nc3ccccc3n2C1c1ccncc1 (stereo unspecified)	Rce1 inh active
CCCCNC(=O)Oc1c(Br)cc2sc(=O)oc2c1Br	Fh CTSL1 inh 22.8 (no result: Rce1 inh)
COc1ccc(C)cc1NC(=O)CSc1nnc(COc2ccc(Cl)cc2)n1Cc1ccco1	FXIIa inh 1536 52
O=C(COC(=O)c1ccc(O)cc1)NCCCc1ccccc1	Thrombin inh 91, FXIIa inh 1536 43 (no result: Fh CTSL1 inh)
Cc1cc(-c2ccccc2)n2nc(C)c(C#N)c2n1	Rce1 inh active
CCc1ccc(N2CC(C(=O)Nc3ccccc3F)CC2=O)cc1 (stereo unspecified)	Thrombin inh 104, KLK5 inh 87 (no result: Rce1 inh)
COc1ccc(S(=O)(=O)n2nc(OC(=O)c3ccncc3)cc2N)cc1	none
O=C(Oc1ccc2c3c(c(=O)oc2c1)CCC3)c1ccco1	FXIIa inh 1536 71.3 (no result: Rce1 inh)
CC/C(=N/OC(=O)c1cccc(C)c1)C(=O)c1cccs1	none
CN(C)c1ccc(NC(=O)c2ccc(Cn3cc([N+](=O)[O-])cn3)cc2)cc1	Thrombin inh 97
COc1cc(/C=C/C(=O)O)cc(S(=O)(=O)NCCO)c1OC	none
N#CC(C#N)=C1NC(N)=C(C#N)C(c2ccccc2)=C1C#N	Rce1 inh active (no result: FXIa inh, Thrombin inh, FXIIa inh 1536, KLK5 inh)
CC(C)c1cccc(OCC(=O)Nc2ccc(S(=O)(=O)Nc3ccccn3)cc2)c1	Rce1 inh active (no result: FXIa inh, Thrombin inh, FXIIa inh 1536, KLK5 inh)
CCCCCC1CCC(C(=O)NCCN2CCOCC2)CC1 (stereo unspecified)	none (no result: FXIa inh, Thrombin inh, FXIIa inh 1536, KLK5 inh)
CN(c1ccc(C(=O)NCc2ccccc2)cc1)S(C)(=O)=O	KLK5 inh 40
Cc1nc(N2CCCC2)c2nnn(Cc3ccccc3Cl)c2n1	Fh CTSL1 inh 18
CC(=O)Nc1cc(OC(C)=O)c2nonc2c1OC(C)=O	Fh CTSL1 inh 110 (no result: FXIa inh, Rce1 inh, Thrombin inh, FXIIa inh 1536, KLK5 inh)
Cc1nc(SC(C(=O)c2ccccc2)c2ccccc2)nc2ccccc12 (stereo unspecified)	Rce1 inh active
O=C1NC(NS(=O)(=O)c2ccccc2)(C(F)(F)F)C(=O)N1Cc1ccccc1 (stereo unspecified)	none (no result: FXIa inh, Thrombin inh, FXIIa inh 1536, KLK5 inh)
COc1ccc(-c2cn3cccc(C)c3n2)cc1F	KLK5 inh 40.8
CCn1ccnc1CN(C)C(=O)C1CCC(=O)N(Cc2cccc(F)c2)C1 (stereo unspecified)	none (no result: FXIa inh, Thrombin inh, FXIIa inh 1536, KLK5 inh)
S=C(NCCN1CCOCC1)Nc1ccc(Cl)cc1	KLK5 inh 47
COc1ccc(NC(=O)c2cccnc2N2CCCC2)cc1	KLK5 inh 59
COc1cc2c(cc1OC)C(CCc1ccccc1)=NCC2	Rce1 inh active
CCCn1c(/N=C/c2ccc3c(c2)OCO3)nc2ccccc21	KLK5 inh 43.2
CCn1nnc2cc(C(=O)Nc3cc(OC)cc(OC)c3)ccc21	none (no result: FXIa inh, Thrombin inh, FXIIa inh 1536, KLK5 inh)
Cc1nc(C(=O)N2CCC(n3nccc3NC(=O)Nc3ccccc3Cl)CC2)cs1	none (no result: FXIa inh, Thrombin inh, FXIIa inh 1536, KLK5 inh)
COc1cccc(Cn2c(NCc3ccco3)nc3c2c(=O)n(C)c(=O)n3C)c1	FXIIa inh 1536 44
COc1ccccc1CNC(=O)CSc1nc(C)cs1	none
Cc1ccc(NC(=O)CS(=O)CC(=O)N(C(C)C(=O)NC2CCCCC2)C(C)(C)C)cc1 (stereo unspecified)	none
NS(=O)(=O)c1ccc(CNC(=O)c2ccc3ccccc3n2)cc1	none (no result: FXIa inh, Thrombin inh, FXIIa inh 1536, KLK5 inh)
CCC1CCC(C(=O)NC(C(=O)NCCN2CCOCC2)C(C)C)CC1 (stereo unspecified)	Fh CTSL1 inh 30 (no result: FXIa inh, Thrombin inh, FXIIa inh 1536, KLK5 inh)
CCS(=O)(=O)c1ccccc1C(=O)NC1CCCc2ccccc21 (stereo unspecified)	none (no result: FXIa inh, Thrombin inh, FXIIa inh 1536, KLK5 inh)
COc1cccc(-c2nn3c(-c4ccco4)nnc3s2)c1	none (no result: FXIa inh, Thrombin inh, FXIIa inh 1536, KLK5 inh)
O=C(/C=C/c1ccco1)Nc1cccc(S(=O)(=O)N2CCOCC2)c1	none
COc1cccc(NC(=O)COc2ccc(S(=O)(=O)NC(C)C)cc2)c1	KLK5 inh 51 (no result: Rce1 inh)
CC(C(=O)O)n1cc(Cl)cn1 (stereo unspecified)	KLK5 inh 51
O=C(Nc1ccccc1N1CCCCC1)C1CCN(C(=O)c2ccc(Cl)cc2)CC1	none (no result: FXIa inh, Thrombin inh, FXIIa inh 1536, KLK5 inh)
O=C(COC(=O)c1c2ccccc2cc2ccccc12)Nc1ncc(C(F)(F)F)cc1Cl	KLK5 inh 59
Cc1cccc(C)c1N(CC(=O)NCc1ccc(F)cc1)C(=O)c1csnn1	none
O=C(COC(=O)c1ccc(S(=O)(=O)N2CCCC2)cc1)NCc1ccccc1	Rce1 inh active
COc1cccc(C(=O)OCCN2CCOCC2)c1	FXIa inh 51
COc1ccc(CCNC(=O)Cc2ccsc2)cc1	none (no result: FXIa inh, Thrombin inh, FXIIa inh 1536, KLK5 inh)
CCOc1ccccc1/C=C(\NC(=O)c1ccccc1)C(=O)NCCC(=O)O	none
O=C(C1CCC(=O)N(C2CCCC2)C1)N1CCC(Oc2ccccc2Cl)CC1 (stereo unspecified)	none (no result: FXIa inh, Thrombin inh, FXIIa inh 1536, KLK5 inh)
CCCCCCCc1c(O)nc(SCC(=O)O)[nH]c1=O	none
CCC(CC)c1nnc(NC(=O)Oc2ccccc2)s1	FXIIa inh 1536 43
Nc1ncnc2nc(SCc3ccccc3)[nH]c12	none
COc1cccc(CN2CCNC(=O)C2CC(=O)NCCCC2CCCC2)c1OC (stereo unspecified)	none (no result: FXIa inh, Thrombin inh, FXIIa inh 1536, KLK5 inh)
